{"source": "the EternaBench riboswitch data", "key": {"[1]": {"test_system": "MS2 coat protein", "test": "apparent Kd, MS2 coat protein; higher = weaker binding; RNA-MaP array", "method_in_brief": "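With or without input ligand, designed RNAs transcribed on an Illumina sequencing chip from sequenced DNA templates were incubated at room temperature with fluorescently labeled MS2 coat protein at 1.5 nM to 3 μM. The buffer was Tris-HCl pH 7.5 with KCl, MgCl2, BSA, DTT, tRNA and Tween20, and incubation ran 0.8–1.5 h at the lowest and 10–20 min at the highest concentrations. Apparent Kd is reported as the median of fits to binding curves from individual clusters. Designs measured on fewer than 10 clusters are not included.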"}, "[2]": {"test_system": "MS2 coat protein", "test": "apparent Kd, MS2 coat protein; higher = weaker binding; RNA-MaP array; FMN 200 µM where present", "method_in_brief": "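Stalled E. coli RNA polymerase produced the designs on Illumina sequencing-chip clusters. SNAP-549-labelled MS2 coat protein was added from 0.7 or 1.5 nM, doubling to 3 µM, without and then with constant ligand, in 100 mM Tris-HCl pH 7.5, 80 mM KCl, 4 mM MgCl2, BSA, DTT, yeast tRNA and Tween-20. The apparent Kd is the median of filtered per-cluster fits of green signal normalised to red-channel RNA signal and control-cluster median Fmax.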"}, "[3]": {"settings": "designed as: OFF switch for flavin mononucleotide, no ligand"}, "[4]": {"settings": "ligand present: flavin mononucleotide, designed as: OFF switch for flavin mononucleotide"}, "[5]": {"settings": "designed as: ON switch for flavin mononucleotide, no ligand"}, "[6]": {"settings": "ligand present: flavin mononucleotide, designed as: ON switch for flavin mononucleotide"}}, "data": [{"sequence": "ACCCAUUUGUUAGGAUAUGACUCGAGACAGGUACAUGAGGAUCACCCAUGUUGUACAGGACCGUCUCAGAAGGAACGAACGUAU", "values": [{"measurement": "apparent Kd", "setting": "[1]; [3]", "result": 9.64, "unit": "nM"}, {"measurement": "apparent Kd", "setting": "[1]; [4]", "result": 8.75, "unit": "nM"}]}, {"sequence": "AUCUCUGACUAAGGAUAUGCGGCAAAGAGCCUCUCAGAAAACAUGAGGAUCACCCAUGUAUGGACGCAGAAGGUAGUAGCCCAC", "values": [{"measurement": "apparent Kd", "setting": "[1]; [5]", "result": 9.06, "unit": "nM"}, {"measurement": "apparent Kd", "setting": "[1]; [6]", "result": 21.4, "unit": "nM"}]}, {"sequence": "CAUCAAAAGCUAGGAUAUACCUAGAGUACCGGAACAUGAGGAUCACCCAUGUUAGAGUGAUGCUGGUAGAAGGAGCUGGUAAAG", "values": [{"measurement": "apparent Kd", "setting": "[1]; [5]", "result": 31.9, "unit": "nM"}, {"measurement": "apparent Kd", "setting": "[1]; [6]", "result": 15.8, "unit": "nM"}]}, {"sequence": "AGCGAAUAAGGAUAUACGUGAAAAGCACUUAGAGUUGGAUCACAUGAGGAUCACCCAUGUAGAAGGUAUGACGA", "values": [{"measurement": "apparent Kd", "setting": "[1]; [3]", "result": 18.6, "unit": "nM"}, {"measurement": "apparent Kd", "setting": "[1]; [4]", "result": 15.7, "unit": "nM"}]}, {"sequence": "AACAUGUCUCAAGGAUAUAAAACGCUAAAUGGCUUAGAAGGUGAGGCCGCUGUGAGGAUCCCUGACAUGAGGAUCACCCAUGUC", "values": [{"measurement": "apparent Kd", "setting": "[1]; [5]", "result": 10.8, "unit": "nM"}, {"measurement": "apparent Kd", "setting": "[1]; [6]", "result": 9.76, "unit": "nM"}]}, {"sequence": "CACGGCAUUGAGAAGGGAGUGACAUGGAACUGCUCAGGAUAUCAACACACAUUGUUAAAGAAAACAUGAGGAUCACCCAUGUUC", "values": [{"measurement": "apparent Kd", "setting": "[1]; [5]", "result": 11.2, "unit": "nM"}, {"measurement": "apparent Kd", "setting": "[1]; [6]", "result": 9.28, "unit": "nM"}]}, {"sequence": "UUCCCUGCUUAGGAUAUCUAGACAAGACGGUCAAGAGAAGGAAGUACAUGAGGAUCACCCAUGUUUAGCAUGAA", "values": [{"measurement": "apparent Kd", "setting": "[1]; [3]", "result": 10.5, "unit": "nM"}, {"measurement": "apparent Kd", "setting": "[1]; [4]", "result": 14.2, "unit": "nM"}]}, {"sequence": "CGCUCGCGGCGGAAGGAUAUGUCUAUCCGGACAUGAGGAUCACCCAUGUAUGGGUACUUGCUGCAACAGAAGGUCCGUAUUAUAUG", "values": [{"measurement": "apparent Kd", "setting": "[1]; [5]", "result": 290, "unit": "nM"}, {"measurement": "apparent Kd", "setting": "[1]; [6]", "result": 120, "unit": "nM"}]}, {"sequence": "AUGCCACUUAAGAAGGCGGCGUGAUGCUUAGCGUUGAGACAUGAGGAUCACCCAUGUGACGUACCCGAGGAUAUUAAUGGAAUC", "values": [{"measurement": "apparent Kd", "setting": "[1]; [5]", "result": 17, "unit": "nM"}, {"measurement": "apparent Kd", "setting": "[1]; [6]", "result": 11.7, "unit": "nM"}]}, {"sequence": "CUACCAAAUUGAGGAUAUAGCCUGGGAGAACCAAGUUCCAUGAAAUACAUGAGGAUCACCCAUGUCUAGAAGGCAACAAUGGCC", "values": [{"measurement": "apparent Kd", "setting": "[1]; [3]", "result": 92.4, "unit": "nM"}, {"measurement": "apparent Kd", "setting": "[1]; [4]", "result": 145, "unit": "nM"}]}, {"sequence": "GUCGAGAUUCAAGGAUAUCCGAUCUUACGCAUAGUAGAAUGACAUGAGGAUCACCCAUGUGUCCAGGAGAAGGUGAAUGGAUUU", "values": [{"measurement": "apparent Kd", "setting": "[1]; [3]", "result": 33.3, "unit": "nM"}, {"measurement": "apparent Kd", "setting": "[1]; [4]", "result": 21.6, "unit": "nM"}]}, {"sequence": "UAAUCACCCUCAUGUACCUGAGGACAUGAGGAUCACCCAUGUAAGGAUAUAGCCAUUAAAUCUAACUAGAAGGUAUAGGUAAUC", "values": [{"measurement": "apparent Kd", "setting": "[2]; [3]", "result": 808, "unit": "nM"}, {"measurement": "apparent Kd", "setting": "[2]; [4]", "result": 624, "unit": "nM"}]}, {"sequence": "AUGCCAGAAGGAUAUACAUGAGGAUCACCCAUGUCAUGUUUGAUUCGCCCGCAGGGCUGUAGAAGGUCUGGCAU", "values": [{"measurement": "apparent Kd", "setting": "[2]; [3]", "result": 65.2, "unit": "nM"}, {"measurement": "apparent Kd", "setting": "[2]; [4]", "result": 543, "unit": "nM"}]}, {"sequence": "GACGGAUGUAUAGGAUAUCGACUGGAAUACAGUCGAGAAGGAUACAUGAGGAUCACCCAUGUAACCGUCAAUAAUAAUAAUAAU", "values": [{"measurement": "apparent Kd", "setting": "[2]; [3]", "result": 14, "unit": "nM"}, {"measurement": "apparent Kd", "setting": "[2]; [4]", "result": 29.7, "unit": "nM"}]}, {"sequence": "GCAUUGAUAACAGGAUAUAUGAAUCCUACAUGAGGAUCACCCAUGUAGGUGAUCAGCCGCGAUUAGUAGAAGGGUUAUCAAUGC", "values": [{"measurement": "apparent Kd", "setting": "[2]; [5]", "result": 11.4, "unit": "nM"}, {"measurement": "apparent Kd", "setting": "[2]; [6]", "result": 6.43, "unit": "nM"}]}, {"sequence": "GAGUAGUUAAAAGGAUAUUGAUUAUUGUAGGAUCAAGAAGGUUUUAACAUGAGGAUCACCCAUGUAGGACUAUUCCUGUGUAUC", "values": [{"measurement": "apparent Kd", "setting": "[2]; [5]", "result": 16.5, "unit": "nM"}, {"measurement": "apparent Kd", "setting": "[2]; [6]", "result": 14.8, "unit": "nM"}]}, {"sequence": "AAUAUGUUGCAGAAGGUUAUUUUUAUAACGAUCCAUGUGACAUGAGGAUCACCCAUGUAAUUGAUGAAGGAUAUGCAAUAUAUU", "values": [{"measurement": "apparent Kd", "setting": "[2]; [3]", "result": 6.72, "unit": "nM"}, {"measurement": "apparent Kd", "setting": "[2]; [4]", "result": 6.45, "unit": "nM"}]}, {"sequence": "ACAUACUUUCGAGGAUAUCGGUGAUAAAUUUUACGAGAAGGCGAUAAAAGAUAUAAUCUUAUAGACAUGAGGAUCACCCAUGUA", "values": [{"measurement": "apparent Kd", "setting": "[2]; [5]", "result": 30.5, "unit": "nM"}, {"measurement": "apparent Kd", "setting": "[2]; [6]", "result": 27.3, "unit": "nM"}]}, {"sequence": "CUGUGACGGAUCCAGAAUUACAACAUGAGGAUCACCCAUGUACAGGAUAUCGGGUUGAUAGGCGCCGAGAAGGGUAUGAUCACG", "values": [{"measurement": "apparent Kd", "setting": "[2]; [3]", "result": 137, "unit": "nM"}, {"measurement": "apparent Kd", "setting": "[2]; [4]", "result": 121, "unit": "nM"}]}, {"sequence": "AAUUUAAUACAUGAGGAUCACCCAUGUAAAUUAAUUAAGAUCAAGGAUAUCAGCUCGAUUAGAGCUGAGAAGGUGAUCACAUGU", "values": [{"measurement": "apparent Kd", "setting": "[2]; [5]", "result": 368, "unit": "nM"}, {"measurement": "apparent Kd", "setting": "[2]; [6]", "result": 99.4, "unit": "nM"}]}, {"sequence": "CAGCCCUGAGGAUAUCCCUACUUGUACAUGAGGAUCACCCAUGUUCUCCUCUGGGCUUUGGGAGAAGGCAGGUCUC", "values": [{"measurement": "apparent Kd", "setting": "[2]; [3]", "result": 15, "unit": "nM"}, {"measurement": "apparent Kd", "setting": "[2]; [4]", "result": 17.7, "unit": "nM"}]}, {"sequence": "CCCGCGAUGUCAGGAUAUAGUCGGAGGUGCAGACUAGAAGGGACAUGAGGAUCACCCAUGUGCGUGAAAAUUUAAAACCUAAAU", "values": [{"measurement": "apparent Kd", "setting": "[2]; [3]", "result": 39.3, "unit": "nM"}, {"measurement": "apparent Kd", "setting": "[2]; [4]", "result": 119, "unit": "nM"}]}, {"sequence": "UGUAGUUCAGGAUAUGAUGUUUAAAACAUGAGGAUCACCCAUGUAGAUCCUGAAUUAACAUCAGAAGGGAAUAUUU", "values": [{"measurement": "apparent Kd", "setting": "[2]; [3]", "result": 17.9, "unit": "nM"}, {"measurement": "apparent Kd", "setting": "[2]; [4]", "result": 46.2, "unit": "nM"}]}, {"sequence": "AGAAAACAUGAGGAUCACCCAUGUGAGGAUAUCGAUGUCCAGGGCCUGGUGCGGGACUCGAGAAGGCACUGGGA", "values": [{"measurement": "apparent Kd", "setting": "[2]; [3]", "result": 59.9, "unit": "nM"}, {"measurement": "apparent Kd", "setting": "[2]; [4]", "result": 86.9, "unit": "nM"}]}, {"sequence": "UGGCUACAUGAGGAUCACCCAUGUCAGGAUAUGCCGUUGGAUUGACAUCGUCGUACGGGUAGAAGGGACUGCGU", "values": [{"measurement": "apparent Kd", "setting": "[2]; [3]", "result": 59.8, "unit": "nM"}, {"measurement": "apparent Kd", "setting": "[2]; [4]", "result": 58.3, "unit": "nM"}]}, {"sequence": "GCCAUCGCAUGAGGAUAUGCUCCGGUUUCCGGAGCAGAAGGCGUGUCAUAAGACAUGAGGAUCACCCAUGUAGCUAAGAUGGCA", "values": [{"measurement": "apparent Kd", "setting": "[2]; [5]", "result": 249, "unit": "nM"}, {"measurement": "apparent Kd", "setting": "[2]; [6]", "result": 10.8, "unit": "nM"}]}]}
